Test results published in ChEMBL document CHEMBL1138528, “Discovery of tetrasubstituted imidazolines as potent and selective neuropeptide Y Y5 receptor antagonists: reduced human ether-a-go-go related gene potassium channel binding affinity and potent antiobesity effect” (J Med Chem, 2009).
The source made the active and inactive calls. The rule behind the calls is not given here.

Columns and labels:
Mus musculus [1] = assay: Reduction in body weight in moderately high fat diet-induced obese Y5 receptor-deficient mouse model at 3 mg/kg, po BID 15 days; assay type: functional, organism-based; design: dose 3 mg/kg
[2] = Cmax in Beagle dog at 2 mg/kg, iv; assay type: ADME, organism-based, Canis lupus familiaris; design: dose 2 mg/kg, route intravenous; conditions: in vivo
Canis familiaris [3] = assay: Cardiotoxicity in Beagle dog assessed as adverse events at 2 mg/kg, iv; assay type: toxicity, organism-based, Canis lupus familiaris; design: dose 2 mg/kg, route intravenous; conditions: in vivo
Canis familiaris [4] = assay: Cardiotoxicity in Beagle dog assessed as change in mean arterial pressure at 5 mg/kg, iv; assay type: toxicity, organism-based, Canis lupus familiaris, Artery; design: dose 5 mg/kg, route intravenous; conditions: in vivo
Canis familiaris [5] = assay: Cardiotoxicity in Beagle dog assessed as change in left ventricular systolic pressure at 5 mg/kg, iv; assay type: toxicity, organism-based, Canis lupus familiaris, Heart left ventricle; design: dose 5 mg/kg, route intravenous; conditions: in vivo
Canis familiaris [6] = assay: Cardiotoxicity in Beagle dog assessed as change in cardiac contractility pressure at 5 mg/kg, iv; assay type: toxicity, organism-based, Canis lupus familiaris, Heart; design: dose 5 mg/kg, route intravenous; conditions: in vivo
Canis familiaris [7] = assay: Cardiotoxicity in Beagle dog assessed as change in cardiac output pressure at 5 mg/kg, iv; assay type: toxicity, organism-based, Canis lupus familiaris, Heart; design: dose 5 mg/kg, route intravenous; conditions: in vivo
Canis familiaris [8] = assay: Cardiotoxicity in Beagle dog assessed as change in femoral blood flow at 5 mg/kg, iv; assay type: toxicity, organism-based, Canis lupus familiaris; design: dose 5 mg/kg, route intravenous; conditions: in vivo
Canis familiaris [9] = assay: Cardiotoxicity in Beagle dog assessed as prolongation of QTc interval at 5 mg/kg, iv; assay type: toxicity, organism-based, Canis lupus familiaris; design: dose 5 mg/kg, route intravenous; conditions: in vivo
[10] = Cmax in Beagle dog at 5 mg/kg, iv; assay type: ADME, organism-based, Canis lupus familiaris; design: dose 5 mg/kg, route intravenous; conditions: in vivo
Rattus norvegicus [11] = assay: Inhibition of D-[Trp34]NPY-induced acute food intake in Sprague-Dawley rat at 0.3 mg/kg, po pretreated 2 hrs prior to D-[Trp34]NPY challenge measured after 2 hrs; assay type: functional
Outline: (§1)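 SD rats (10-15 weeks) with stereotaxic third-ventricle cannula, tested ≥1 wk post-surgery in light cycle. Oral dose in 0.5% methylcellulose, then 2 h later D-Trp34NPY 1 µg/0.4 µL in aCSF into third ventricle; food intake over 2 h. Mean ± SEM, n = 5-9; Dunnett's test versus agonist-only group.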

[12] = Octanol-water distribution coefficient, log D at pH 7.4; assay type: physicochemical
[13] = Metabolic stability in rat hepatocytes assessed as hepatic clearance by serum incubation method; assay type: ADME, cell-based, Liver, Hepatocyte
[14] = Plasma concentration in Sprague-Dawley rat at 10 mg/kg, po after 2 hrs; assay type: ADME, organism-based; design: dose 10 mg/kg, route oral
Outline: (§2)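 Male SD rats (7-10 weeks, 200-400 g) dosed orally at 10 mg/kg in 0.5% methylcellulose; at 2 h aortic blood taken under isoflurane. Plasma, brain homogenate (sonicated in water) and CSF deproteinized with 3-fold ethanol plus internal standard, -20 °C 20 min, centrifuged; LC/MS/MS with relative calibration curve. Mean, n = 2-3.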

Brain = assay: Drug level in Sprague-Dawley rat brain at 10 mg/kg, po after 2 hrs; assay type: ADME, organism-based; design: dose 10 mg/kg, route oral; conditions: in vivo; outline: as §2
Cerebrospinal fluid = assay: Drug level in Sprague-Dawley rat cerebrospinal fluid at 10 mg/kg, po after 2 hrs; assay type: ADME, organism-based; design: dose 10 mg/kg, route oral; conditions: in vivo, 2 h; outline: as §2
[15] = Ratio of drug level from brain to plasma in Sprague-Dawley rat at 10 mg/kg, po after 2 hrs; assay type: ADME, organism-based; design: dose 10 mg/kg, route oral; outline: as §2
[16] = biological target: T1, Neuropeptide Y receptor type 1 (Homo sapiens, UniProt P25929); assay: Binding affinity to human neuropeptide Y1 receptor
T1 sequence (P25929 whole entry): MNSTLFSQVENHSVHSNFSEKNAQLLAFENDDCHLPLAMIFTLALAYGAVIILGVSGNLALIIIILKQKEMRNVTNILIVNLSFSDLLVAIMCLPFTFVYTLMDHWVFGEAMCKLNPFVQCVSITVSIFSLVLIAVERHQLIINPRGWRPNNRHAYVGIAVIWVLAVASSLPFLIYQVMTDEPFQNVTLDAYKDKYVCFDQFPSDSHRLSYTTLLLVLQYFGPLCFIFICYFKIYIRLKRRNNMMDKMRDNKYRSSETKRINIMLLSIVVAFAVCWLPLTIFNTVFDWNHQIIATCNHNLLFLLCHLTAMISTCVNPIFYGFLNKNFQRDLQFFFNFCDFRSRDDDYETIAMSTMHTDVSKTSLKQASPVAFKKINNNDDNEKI

[17] = biological target: T2, Neuropeptide Y receptor type 2 (Homo sapiens, UniProt P49146); assay: Binding affinity to human neuropeptide Y2 receptor
T2 sequence (P49146 whole entry): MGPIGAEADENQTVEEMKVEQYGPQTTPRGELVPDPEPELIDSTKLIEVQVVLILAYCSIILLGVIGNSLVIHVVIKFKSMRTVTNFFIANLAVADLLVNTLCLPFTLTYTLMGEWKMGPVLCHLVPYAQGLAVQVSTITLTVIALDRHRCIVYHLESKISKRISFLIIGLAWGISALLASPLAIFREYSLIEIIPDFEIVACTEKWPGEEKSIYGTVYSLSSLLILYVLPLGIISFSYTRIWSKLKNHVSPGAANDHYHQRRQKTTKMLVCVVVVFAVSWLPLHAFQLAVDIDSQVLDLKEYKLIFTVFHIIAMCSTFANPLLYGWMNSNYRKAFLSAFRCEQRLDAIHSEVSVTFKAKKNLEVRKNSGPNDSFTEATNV

[18] = biological target: Neuropeptide Y receptor type 4 (Homo sapiens, UniProt P50391); assay: Binding affinity to human neuropeptide Y4 receptor
[19] = Plasma clearance in Sprague-Dawley rat plasma at 1 mg/kg, iv administered as single dose; assay type: ADME, organism-based; design: dose 1 mg/kg, route intravenous
[20] = Volume of distribution at steady state in Sprague-Dawley rat at 1 mg/kg, iv and 1 mg/kg, po administered as single dose; assay type: ADME, organism-based; conditions: in vivo, read-out: Vdss
[21] = AUC (0 to infinity) in Sprague-Dawley rat at 1 mg/kg, po administered as single dose; assay type: ADME, organism-based; design: time infinity, dose 1 mg/kg, route oral; conditions: plasma
[22] = Cmax in Sprague-Dawley rat at 1 mg/kg, iv and 1 mg/kg, po administered as single dose; assay type: ADME, organism-based; conditions: in vivo
[23] = Plasma clearance in rhesus monkey plasma at 0.3 mg/kg, iv administered as single dose; assay type: ADME, organism-based, Macaca mulatta; design: dose 0.3 mg/kg, route intravenous
[24] = Volume of distribution at steady state in rhesus monkey at 1 mg/kg, po and 0.3 mg/kg, iv administered as single dose; assay type: ADME, organism-based, Macaca mulatta; conditions: in vivo, read-out: Vdss
[25] = AUC (0 to infinity) in rhesus monkey at 1 mg/kg, po administered as single dose; assay type: ADME, organism-based, Macaca mulatta; design: dose 1 mg/kg, route oral, time infinity; conditions: plasma
[26] = Bioavailability in Sprague-Dawley rat at 1 mg/kg, iv and 1 mg/kg, po administered as single dose; assay type: ADME, organism-based; conditions: in vivo
[27] = Cmax in rhesus monkey at 1 mg/kg, po and 0.3 mg/kg, iv administered as single dose; assay type: ADME, organism-based, Macaca mulatta; conditions: in vivo
[28] = Bioavailability in rhesus monkey at 1 mg/kg, po and 0.3 mg/kg, iv administered as single dose; assay type: ADME, organism-based, Macaca mulatta; conditions: in vivo
Rattus norvegicus [29] = assay: Inhibition of D-[Trp34]NPY-induced acute food intake in Sprague-Dawley rat at 1 mg/kg, po pretreated 2 hrs prior to D-[Trp34]NPY challenge measured after 2 hrs; assay type: functional; outline: as §1
Mus musculus [30] = assay: Reduction in body weight in moderately high fat diet-induced obese C57BL/6J mouse model at 10 mg/kg, po qid for 5 days followed by BID for 15 days; assay type: functional, organism-based; design: dose 10 mg/kg
Mus musculus [31] = assay: Reduction in body weight in moderately high fat diet-induced obese C57BL/6J mouse model at 3 mg/kg, po qid for 5 days followed by BID for 15 days; assay type: functional, organism-based; design: dose 3 mg/kg
Rattus norvegicus [32] = assay: Inhibition of D-[Trp34]NPY-induced acute food intake in Sprague-Dawley rat at 0.1 mg/kg, po pretreated 2 hrs prior to D-[Trp34]NPY challenge measured after 2 hrs; assay type: functional; outline: as §1

Sequence of Neuropeptide Y receptor type 4 (P50391 whole entry): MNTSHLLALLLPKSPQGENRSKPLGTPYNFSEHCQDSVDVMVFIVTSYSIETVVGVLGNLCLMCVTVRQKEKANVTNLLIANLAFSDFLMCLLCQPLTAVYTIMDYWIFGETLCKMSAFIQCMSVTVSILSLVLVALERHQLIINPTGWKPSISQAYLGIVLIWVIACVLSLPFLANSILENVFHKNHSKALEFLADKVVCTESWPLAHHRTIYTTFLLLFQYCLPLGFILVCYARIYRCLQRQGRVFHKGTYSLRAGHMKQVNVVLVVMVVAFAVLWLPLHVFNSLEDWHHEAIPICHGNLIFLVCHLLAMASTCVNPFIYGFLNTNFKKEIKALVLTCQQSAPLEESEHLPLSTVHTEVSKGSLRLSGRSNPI

- Cmax [2]: 12000 nM
- Cmax [10]: 25000 nM
- logD [12]: 3.2
- CLhep predicted [13]: 18 mL/min/kg
- concentration at 2 h [14]: 2600 nM
- Drug uptake (Brain): 7 nmol/g
- Drug uptake (Cerebrospinal fluid): 0.21 µM
- Kp at 2 h [15]: 2.7
- IC50 [16]: > 10 µM
- IC50 [17]: > 10 µM
- IC50 [18]: > 10 µM
- clearance [19]: 20 mL/min/kg
- Vd [20]: 6.2 L/kg
- AUC(0-inf) [21]: 1.8 µM·h
- Cmax [22]: 500 nM
- clearance [23]: 8 mL/min/kg
- Vd [24]: 4.4 L/kg
- AUC(0-inf) [25]: 4.6 µM·h
- bioavailability [26]: 77%
- Cmax [27]: 590 nM
- bioavailability [28]: 76%
SMILES: C[C@@H]1NC(c2cc(C#N)ccn2)=N[C@@]1(c1ccc(F)cc1)c1ccc(F)nc1
- Activity (Mus musculus [1]): inactive
- Activity (Canis familiaris [3]): Non-toxic
- Activity (Canis familiaris [4]): 28%
- Activity (Canis familiaris [5]): 29%
- Activity (Canis familiaris [6]): 50%
- Activity (Canis familiaris [7]): 46%
- Activity (Canis familiaris [8]): -32%
- Activity (Canis familiaris [9]): 7%
- inhibition in vivo at 0.3 mg/kg (Rattus norvegicus [11]): 54%
- inhibition in vivo at 1 mg/kg (Rattus norvegicus [29]): 93%
- Activity (Mus musculus [30]): Active
- Activity (Mus musculus [31]): Active
- inhibition in vivo at 0.1 mg/kg (Rattus norvegicus [32]): 5%
